Measured values from different studies.
Lines come from different studies, so protocols differ.
Target: Serine/threonine-protein kinase TAO3 (TAOK3, Homo sapiens, UniProt Q9H2K8)
Sequence (Q9H2K8 1-898, as in one of the studies): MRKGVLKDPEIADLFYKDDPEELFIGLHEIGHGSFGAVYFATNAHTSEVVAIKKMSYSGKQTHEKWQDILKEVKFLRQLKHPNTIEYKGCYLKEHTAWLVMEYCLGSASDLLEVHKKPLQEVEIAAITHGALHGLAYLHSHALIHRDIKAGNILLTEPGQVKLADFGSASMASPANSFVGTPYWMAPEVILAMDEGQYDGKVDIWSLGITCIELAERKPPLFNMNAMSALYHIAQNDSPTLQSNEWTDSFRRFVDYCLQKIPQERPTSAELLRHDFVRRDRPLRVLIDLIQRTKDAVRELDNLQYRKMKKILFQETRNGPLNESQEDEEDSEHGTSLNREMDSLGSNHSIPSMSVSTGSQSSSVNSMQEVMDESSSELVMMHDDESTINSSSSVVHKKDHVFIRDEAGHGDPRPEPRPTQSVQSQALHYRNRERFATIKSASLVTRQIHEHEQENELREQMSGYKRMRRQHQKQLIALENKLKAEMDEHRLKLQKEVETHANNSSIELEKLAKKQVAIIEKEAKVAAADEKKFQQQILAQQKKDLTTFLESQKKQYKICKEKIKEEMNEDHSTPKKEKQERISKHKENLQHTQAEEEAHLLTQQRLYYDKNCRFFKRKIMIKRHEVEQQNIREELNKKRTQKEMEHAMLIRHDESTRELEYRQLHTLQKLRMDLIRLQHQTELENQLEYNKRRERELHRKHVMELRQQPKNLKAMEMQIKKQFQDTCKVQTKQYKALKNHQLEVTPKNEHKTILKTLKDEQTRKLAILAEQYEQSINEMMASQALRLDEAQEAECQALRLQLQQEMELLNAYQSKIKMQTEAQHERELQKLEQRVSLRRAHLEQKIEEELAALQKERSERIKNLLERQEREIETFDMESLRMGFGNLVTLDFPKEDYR

| SMILES | effect on | mode | method | tested at | endpoint | result |
| --- | --- | --- | --- | --- | --- | --- |
| C#Cc1cccc(Nc2ncnc3cc(OCCOC)c(OCCOC)cc23)c1 | cell-free assay | – | – | 0.5 µM | remaining signal | 106% |
| CC(C)(O)[C@H]1CC[C@H](Nc2ccc3ncc(-c4cccc(C(F)(F)F)c4)n3n2)CC1 | enzyme activity | inhibitor | – | 1 µM | remaining activity | 75.1% |
| CC(C)(C)c1nc2c(s1)c1nc(N)ncc1c1ccc(NS(=O)(=O)c3c(F)cccc3F)c(F)c12 | enzyme activity | inhibitor | radiometric | 1 µM | remaining activity | 87% |
| O=C(O)[C@@H]1[C@@H](Cn2nnc3ccccc3c2=O)CC[C@H]1C(=O)c1ccc(OCCC2CCOCC2)cc1 | cell-free assay | – | competition with immobilised ligand | 1 µM | remaining binding | 100% |
| CCN(CC)c1ccc(C2=NNC(=O)CC2C)cc1[N+](=O)[O-] (stereo not shown) | enzyme activity | inhibitor | – | 10 µM | remaining activity | 95% |
| Cc1cnc(NC2CCOCC2)nc1-n1cnc(C(=O)NC(CN)c2cc(F)cc(Cl)c2)c1 (stereo not shown) | enzyme activity | inhibitor | radiometric | 1 µM | remaining activity | 89% |
| O=C1NC(=O)c2cc(Nc3ccc(F)cc3)c(Nc3ccc(F)cc3)cc21 | cell-free assay | – | – | 0.5 µM | remaining signal | 89.9% |
| O=C(Nc1cnn(-c2csc(C(=O)NC3COC3)c2)c1)Nc1c(F)cccc1Cl | enzyme activity | inhibitor | – | 5 µM | remaining activity | 90.2% |
| COCCOc1nc(-c2ccc(Cl)nc2)nc2c1CN(C(=O)c1ncn3ccccc13)CC2 | cell-free assay | – | competition with immobilised ligand | 0.1 µM | remaining binding | 100% |
| O=[N+]([O-])c1cccc2[nH]c(CNc3nc(N4CCOCC4)nc4c3ncn4-c3ccsc3)nc12 | binding | – | competition with immobilised ligand | 10 µM | binding vs control | 85% |
| CC(=O)N1CCC(c2ccc(C(=O)NC3=NCCN3)cc2C(F)(F)F)CC1 | cell-free assay | – | competition with immobilised ligand | 1 µM | remaining binding | 87% |
| CCN(CC)CCNC(=O)c1c(C)[nH]c(/C=C2\C(=O)Nc3ccc(F)cc32)c1C | cell-free assay | – | – | 0.5 µM | remaining signal | 82.9% |
| COc1cc(-c2cc(-c3ccc(N4CCNCC4)cc3)cnc2C)cc(OC)c1OC | enzyme activity | inhibitor | – | 1 µM | inhibition | 3% |
| CCCOc1ccc(OC)c(F)c1C(=O)c1ccc(C(=O)N[C@@H]2CNC[C@H]2NC(=O)c2ccc3[nH]ncc3c2)cc1 | enzyme activity | inhibitor | – | 10 µM | remaining activity | 81% |
| COc1cc2c(N3CCN(C(=O)Nc4ccc(OC(C)C)cc4)CC3)ncnc2cc1OCCCN1CCCCC1 | cell-free assay | – | – | 0.5 µM | remaining signal | 96.8% |
| Cc1cc(NC(=O)c2cccc3cc(-c4cccc5[nH]nc(N)c45)ccc23)ccc1F | enzyme activity | inhibitor | – | 0.1 µM | activity vs control | 96% |
| CCC(=N\O)/C(C)=C/c1ccc(F)cc1 | cell-free assay | – | competition with immobilised ligand | 1 µM | remaining binding | 86% |
| O=C1Nc2ccc(Cl)cc2C1=Cc1cc(Cl)c(O)c(Cl)c1 | cell-free assay | – | – | 0.5 µM | remaining signal | 50.6% |
| CC1=C(C#N)C(c2ccc3c(c2)c(NC(=O)c2ccccc2C)nn3C)C(C#N)=C(C)N1 | cell-free assay | – | competition with immobilised ligand | 1 µM | remaining binding | 80% |
| Cc1ccc(Nc2nccc(N(C)c3ccc4c(C)n(C)nc4c3)n2)cc1S(N)(=O)=O | enzyme activity | inhibitor | – | 10 µM | inhibition | 96% |
| O=C(O)c1cc(-c2ccc(C3CCNCC3)cc2)c2ccc(-c3ccc(C(F)(F)F)cc3)cc2c1 | cell-free assay | – | competition with immobilised ligand | 1 µM | remaining binding | 100% |
| CCCS(=O)(=O)Nc1ccc(F)c(C(=O)c2c[nH]c3ncc(-c4ccc(Cl)cc4)cc23)c1F | enzyme activity | inhibitor | – | 1 µM | inhibition | < 10% |
